Measurements from ChEMBL document CHEMBL1145811, “Synthesis and antibacterial activity of a novel series of acylides: 3-O-(3-pyridyl)acetylerythromycin A derivatives” (J Med Chem, 2003).
Values after ≈ are worked out from the molar mass of the structure shown.

Assays:
[1] = test system: Haemophilus influenzae; assay: In vitro minimum inhibitory concentration for antibacterial activity against Haemophilus influenzae ATCC 33533 (ampicillin-resistant strain that produces beta-lactamase); assay type: functional
Outline: (§1)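 Agar dilution MIC determined by the Japan Society of Chemotherapy standard method for aerobic bacteria.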

[2] = test system: Haemophilus influenzae; assay: In vitro minimum inhibitory concentration for antibacterial activity against Haemophilus influenzae ATCC 43095 (ampicillin-susceptible strain that does not produce beta-lactamase); assay type: functional; outline: as §1
[3] = test system: Mus musculus; assay: Effective dose in vivo, in mouse inoculated intraperitoneally with 1.47*10e3 CFU of erythromycin susceptible strain Streptococcus pneumoniae IID553; assay type: functional; conditions: ip
Outline: (§2)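 Mouse protection test: mice were infected intraperitoneally with erythromycin-susceptible S. aureus Smith or S. pneumoniae IID553. Compounds were given orally 1 h after inoculation.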

[4] = test system: Mus musculus; assay: Effective dose in vivo, in mouse inoculated intraperitoneally with 5.80*10e7 CFU of erythromycin susceptible strain Staphylococcus aureus Smith; assay type: functional; conditions: ip; outline: as §2
[5] = test system: Staphylococcus aureus; assay: In vitro minimum inhibitory concentration for antibacterial activity against erythromycin-susceptible strain Staphylococcus aureus […]; assay type: functional
Outline: (§3)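 MIC by agar dilution following the Japan Society of Chemotherapy standard method for aerobic bacteria. S. aureus 209P-JC and S. pneumoniae IID553 are erythromycin-susceptible strains.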

[6] = test system: Staphylococcus aureus; assay: In vitro minimum inhibitory concentration for antibacterial activity against Staphylococcus aureus B1 (inducibly MLSb-resistant strain encoded by the erm(C) gene); assay type: functional; outline: as §1
[7] = test system: Streptococcus pneumoniae; assay: In vitro minimum inhibitory concentration for antibacterial activity against erythromycin susceptible strain Streptococcus pneumoniae IID553; assay type: functional
[8] = test system: Streptococcus pneumoniae; assay: In vitro minimum inhibitory concentration for antibacterial activity against erythromycin-susceptible strain Streptococcus pneumoniae IID553; assay type: functional; outline: as §3
[9] = test system: Streptococcus pneumoniae; assay: In vitro minimum inhibitory concentration for antibacterial activity against Streptococcus pneumoniae 210 (efflux-resistant strain encoded by the mef(A) gene); assay type: functional; outline: as §1
[10] = test system: Streptococcus pneumoniae; assay: In vitro minimum inhibitory concentration for antibacterial activity against Streptococcus pneumoniae 211 (MLSb-resistant strain encoded by the erm(B) gene); assay type: functional; outline: as §1
[11] = test system: Staphylococcus aureus; assay: In vitro minimum inhibitory concentration for antibacterial activity against Staphylococcus aureus SR138 (constitutively MLSb-resistant strain encoded by the erm(A) gene); assay type: functional; outline: as §1
[12] = test system: Staphylococcus aureus; assay: In vitro minimum inhibitory concentration for antibacterial activity against erythromycin susceptible strain Staphylococcus aureus Smith; assay type: functional
[13] = Maximum concentration in the lung of mice following a single oral dose of 10 mg/kg (data represent mean in 3 mice); assay type: ADME, organism-based; design: dose 10 mg/kg, route oral; conditions: mouse
Outline: (§4)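 Mice received a single 10 mg/kg oral dose. Serum and lung were sampled for drug levels. Cmax is in µg/mL and AUC over 0–8 h is in µg·h/mL. Values are the mean of three mice.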

[14] = Maximum concentration in the serum of mice following a single oral dose of 10 mg/kg (data represent mean in 3 mice); assay type: ADME, organism-based; design: dose 10 mg/kg, route oral; conditions: mouse; outline: as §4
[15] = Area under the curve was determined for the compound from the lung of mice following a single oral dose of 10 mg/kg (data represent mean in 3 mice); assay type: ADME, organism-based; design: dose 10 mg/kg, route oral; conditions: mouse, read-out: AUC 0-8; outline: as §4
[16] = Area under the curve was determined for the compound from the serum of mice following a single oral dose of 10 mg/kg (data represent mean in 3 mice); assay type: ADME, organism-based; design: dose 10 mg/kg, route oral; conditions: mouse, read-out: AUC 0-8; outline: as §4
[17] = test system: Mus musculus; assay: Survival rate of mouse inoculated intraperitoneally with 5.05*10e7 CFU of erythromycin-susceptible strain Streptococcus pneumoniae IID553 after treatment with 0.3 mg of compound; assay type: functional
Outline: (§5)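 Mouse protection test: mice were infected intraperitoneally with 5.05 × 10^7 CFU/mouse, then given the macrolide orally 1 h after inoculation. Survival was recorded as the read-out.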

[18] = test system: Mus musculus; assay: Survival rate of mouse inoculated intraperitoneally with 5.05*10e7 CFU of erythromycin-susceptible strain Streptococcus pneumoniae IID553 after treatment with 3 mg of compound; assay type: functional; outline: as §5

`CC[C@H]1OC(=O)[C@H](C)[C@@H](OC(=O)Cc2cccnc2)[C@H](C)[C@@H](OC2O[C@H](C)C[C@H](N(C)C)[C@H]2O)[C@@](C)(O)C[C@@H](C)/C(=N\O)[C@H](C)[C@H]2OC(=O)O[C@@]21C` (stereo partly drawn) showed an MIC [1] of 3.13 µg/mL (≈ 4.25 µM), an MIC [2] of 3.13 µg/mL (≈ 4.25 µM) and an ED50 [3] of 142 mg/kg. It also gave an ED50 [4] of 51.6 mg/kg, an MIC [5] of 0.39 µg/mL (≈ 0.53 µM) and an MIC [6] of 0.39 µg/mL (≈ 0.53 µM). The MIC [7] was 0.025 µg/mL (≈ 0.034 µM), the MIC [8] was 0.025 µg/mL (≈ 0.034 µM) and the MIC [9] was 0.1 µg/mL (≈ 0.136 µM). For the same compound, the MIC [10] was > 100 µg/mL, the MIC [11] was > 100 µg/mL and the MIC [12] was 0.2 µg/mL (≈ 0.272 µM).

`CC[C@H]1OC(=O)[C@H](C)[C@@H](OC(=O)Cc2cccnc2)[C@H](C)[C@@H](OC2O[C@H](C)C[C@H](N(C)C)[C@H]2O)[C@@](C)(OC)C[C@@H](C)C(=O)[C@H](C)[C@@H](O)[C@]1(C)O` (stereo partly drawn) gave an MIC [1] of 12.5 µg/mL (≈ 17.6 µM), an MIC [2] of 12.5 µg/mL (≈ 17.6 µM) and an ED50 [3] of 40.8 mg/kg. The ED50 [4] was 9.57 mg/kg, the MIC [5] was 0.78 µg/mL (≈ 1.1 µM) and the MIC [6] was 1.56 µg/mL (≈ 2.2 µM). It also gave an MIC [7] of 0.2 µg/mL (≈ 0.282 µM), an MIC [8] of 0.39 µg/mL (≈ 0.55 µM) and an MIC [9] of 0.39 µg/mL (≈ 0.55 µM). The MIC [10] was > 100 µg/mL, the MIC [11] was > 100 µg/mL and the MIC [12] was 0.78 µg/mL (≈ 1.1 µM).

`CC[C@H]1OC(=O)[C@H](C)[C@@H](OC(=O)Cc2cccc([N+](=O)[O-])c2)[C@H](C)[C@@H](OC2O[C@H](C)C[C@H](N(C)C)[C@H]2O)[C@@](C)(OC)C[C@@H](C)C(=O)[C@H](C)[C@@H](O)[C@]1(C)O` (stereo partly drawn) showed an MIC [1] of 25 µg/mL (≈ 33.2 µM), an MIC [2] of 25 µg/mL (≈ 33.2 µM) and an MIC [5] of 0.2 µg/mL (≈ 0.266 µM). It also gave an MIC [6] of 0.78 µg/mL (≈ 1.04 µM), an MIC [8] of 0.1 µg/mL (≈ 0.133 µM) and an MIC [9] of 0.2 µg/mL (≈ 0.266 µM). For the same compound, the MIC [10] was > 100 µg/mL and the MIC [11] was > 100 µg/mL.

`CC[C@H]1OC(=O)[C@H](C)[C@@H](OC(=O)Cc2cccnc2)[C@H](C)[C@@H](OC2O[C@H](C)C[C@H](N(C)C)[C@H]2O)[C@@](C)(OC)C[C@@H](C)C(=O)[C@H](C)[C@H]2OC(=O)O[C@@]21C` (stereo partly drawn) gave an MIC [1] of 3.13 µg/mL (≈ 4.26 µM), an MIC [2] of 3.13 µg/mL (≈ 4.26 µM) and an ED50 [3] of 51.1 mg/kg. The ED50 [4] was 17.5 mg/kg, the MIC [5] was 0.2 µg/mL (≈ 0.272 µM) and the MIC [6] was 0.39 µg/mL (≈ 0.531 µM). The MIC [7] was 0.05 µg/mL (≈ 0.068 µM), the MIC [8] was 0.05 µg/mL (≈ 0.068 µM) and the MIC [9] was 0.2 µg/mL (≈ 0.272 µM). The MIC [10] was > 100 µg/mL, the MIC [11] was > 100 µg/mL and the MIC [12] was 0.2 µg/mL (≈ 0.272 µM).

In the case of `CC[C@H]1OC(=O)[C@H](C)[C@@H](OC(=O)Cc2cccnc2)[C@H](C)[C@@H](OC2O[C@H](C)C[C@H](N(C)C)[C@H]2O)[C@@](C)(OC)C[C@@H](C)C(=O)[C@H](C)[C@H]2NC(=O)O[C@@]21C` (stereo partly drawn), the MIC [1] is reported as 3.13 µg/mL (≈ 4.26 µM), the MIC [2] is reported as 3.13 µg/mL (≈ 4.26 µM) and the ED50 [3] is reported as 17.5 mg/kg. For the same compound, the ED50 [4] was 6.99 mg/kg, the MIC [5] was 0.05 µg/mL (≈ 0.0681 µM) and the MIC [6] was 0.39 µg/mL (≈ 0.531 µM). It also gave an MIC [7] of 0.05 µg/mL (≈ 0.0681 µM), an MIC [8] of 0.05 µg/mL (≈ 0.0681 µM) and an MIC [9] of 0.1 µg/mL (≈ 0.136 µM). The MIC [10] was > 100 µg/mL, the MIC [11] was > 100 µg/mL and the MIC [12] was 0.2 µg/mL (≈ 0.273 µM).

In the case of `CC[C@H]1OC(=O)[C@H](C)[C@@H](OC(=O)Cc2cccnc2)[C@H](C)[C@@H](OC2O[C@H](C)C[C@H](N(C)C)[C@H]2O)[C@@]2(C)C[C@@H](C)[C@H](OC(=O)O2)[C@H](C)[C@H]2OC(=O)O[C@@]21C` (stereo partly drawn), the Cmax [13] is reported as 1350 ng/mL, the Cmax [14] is reported as 120 ng/mL and the AUC [15] is reported as 2460 ng·h/mL. The AUC [16] was 230 ng·h/mL, the MIC [1] was 0.78 µg/mL (≈ 1.04 µM) and the MIC [2] was 0.78 µg/mL (≈ 1.04 µM). For the same compound, the Survival rate [17] was 30%, the Survival rate [18] was 90% and the MIC [5] was 0.1 µg/mL (≈ 0.134 µM). The MIC [6] was 0.2 µg/mL (≈ 0.267 µM), the MIC [8] was 0.025 µg/mL (≈ 0.0334 µM) and the MIC [9] was 0.1 µg/mL (≈ 0.134 µM). For the same compound, the MIC [10] was 100 µg/mL (≈ 134 µM) and the MIC [11] was > 100 µg/mL.

With `CC[C@H]1OC(=O)[C@H](C)[C@@H](O[C@H]2C[C@@](C)(OC)[C@@H](O)[C@H](C)O2)[C@H](C)[C@@H](O[C@@H]2O[C@H](C)C[C@H](N(C)C)[C@H]2O)[C@](C)(OC)C[C@@H](C)C(=O)[C@H](C)[C@@H](O)[C@]1(C)O` [CLARITHROMYCIN] the Cmax [13] was 14100 ng/mL, the Cmax [14] was 1210 ng/mL and the AUC [15] was 30400 ng·h/mL. The AUC [16] was 1310 ng·h/mL, the MIC [1] was 3.13 µg/mL (≈ 4.18 µM) and the MIC [2] was 6.25 µg/mL (≈ 8.36 µM). The ED50 [3] was 13.5 mg/kg, the ED50 [4] was 7.6 mg/kg and the Survival rate [17] was 50%. For the same compound, the Survival rate [18] was 100%, the MIC [5] was 0.1 µg/mL (≈ 0.134 µM) and the MIC [6] was > 100 µg/mL. The MIC [7] was 0.025 µg/mL (≈ 0.0334 µM), the MIC [8] was 0.05 µg/mL (≈ 0.0668 µM) and the MIC [9] was 0.78 µg/mL (≈ 1.04 µM). The MIC [10] was > 100 µg/mL, the MIC [11] was > 100 µg/mL and the MIC [12] was 0.2 µg/mL (≈ 0.267 µM).
